Results reported in ChEMBL document CHEMBL1125119, “Pyrroloisoquinoline antidepressants. 3. A focus on serotonin” (J Med Chem, 1990).

Each molecule was assayed on Mus musculus (assay: In vivo effect on Tetrabenazine ptosis activity in mice following i.p. administration.). Settings: ip.
Format: functional
For `CN(C)CCCN1c2ccccc2CCc2ccccc21` [IMIPRAMINE], the ED50 was 0.98 mg/kg.

The molecules below were run against dopamine transporter (Rattus norvegicus) (assay: Tested in vitro for dopamine(DA) neuronal uptake inhibition). Settings: not given.
`NC(=O)c1ccc(C2CN3CCCC3c3ccccc32)cc1` (centres undefined) showed a Ki of 84.5 nM.
With `CSc1ccc(C2CN3CCCC3c3c(C#N)cccc32)cc1.Cl` (centres undefined) the Ki was 2800 nM.
`C[S+]([O-])c1ccc(C2CN3CCCC3c3ccccc32)cc1` (stereo in doubt; 11b) was tested, and the Ki was 6180 nM.

System: dopamine transporter (Rattus norvegicus)
Test: as above
Settings: not given
Remark: another data set of the same source
`COc1cc(OC)c2c(c1)C1CCCN1CC2c1ccc(SC)cc1.Cl` (centres undefined) was tested, and the Inhibition was 67%.
Work on `C[S+]([O-])c1ccc(C2CN3CCCC3c3ccccc32)cc1` (stereo in doubt; 11a) yielded an Inhibition of 2%.

What follows are molecules tested on Rattus norvegicus (assay: Tested in vivo for serotonin syndrome antagonizing activity in rat). Settings: not given.
Format: functional
With `N#Cc1ccc(C2CN3CCCC3c3ccccc32)cc1` (centres undefined) the ED50 was 15 mg/kg.
With `CN(C)CCCC1(c2ccc(F)cc2)OCc2cc(C#N)ccc21` (centres undefined) [CITALOPRAM] the ED50 was 0.78 mg/kg.
In the case of `CNCCC(Oc1ccc(C(F)(F)F)cc1)c1ccccc1` (centres undefined) [FLUOXETINE], the ED50 is reported as 12.7 mg/kg.
In the case of `CN(C)CCCN1c2ccccc2CCc2ccccc21` [IMIPRAMINE], the ED50 is reported as greater than 25 mg/kg.
In the case of `Fc1ccc([C@@H]2CCNC[C@H]2COc2ccc3c(c2)OCO3)cc1` [PAROXETINE], the ED50 is reported as 0.49 mg/kg.

These molecules were tested on Mus musculus (assay: Tested in vivo for head twitches antagonizing activity in mice at a dose of 5 mg/kg). Settings: not given.
Format: functional
In short: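 Male Swiss CD-1 mice (19–24 g), 10 per dose, received test compound s.c. 30 min later they got a subthreshold dose of L-5-hydroxytryptophan (50 mg/kg i.p.). After 15 min acclimation, presence or absence of head twitches was scored over 2 min. Results were expressed as percent responding or as ED50 by probit analysis, using at least three doses.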
`CSc1ccccc1C1CN2CCCC2c2ccccc21` (centres undefined) showed an inhibition in vivo at 5 mg/kg of 30%.

The molecules below were run on Mus musculus (assay: Tested in vivo for head twitches antagonizing activity in mice). Settings: not given.
Format: functional
Molecule `CSc1ccc(C2CN3CCC[C@@H]3c3ccccc32)cc1` (single isomer, unassigned; (+)) has an ED50 of 0.043 mg/kg.
Work on `CSc1ccc(C2CN3CCC[C@@H]3c3ccccc32)cc1` (single isomer, unassigned; (-)) yielded an ED50 of roughly 5 mg/kg.
In the case of `C[S+]([O-])c1ccc(C2CN3CCCC3c3ccccc32)cc1` (stereo in doubt; 11a), the ED50 is reported as greater than 5 mg/kg.
`C[S+]([O-])c1ccc(C2CN3CCCC3c3ccccc32)cc1` (stereo in doubt; 11b) gave an ED50 of 0.55 mg/kg.

Same assay, conditions: Mus musculus; read-out: ED50
For `NC(=O)c1ccc(C2CN3CCCC3c3ccccc32)cc1` (centres undefined), the ED50 was roughly 5 mg/kg.
With `N#Cc1ccc(C2CN3CCCC3c3ccccc32)cc1` (centres undefined) the ED50 was roughly 3 mg/kg.
`C#Cc1ccc(C2CN3CCCC3c3ccccc32)cc1` (centres undefined) was tested, and the ED50 was roughly 1 mg/kg.
In the case of `CSc1ccc(C2CN3CCCC3c3c(Br)cccc32)cc1.Cl` (centres undefined), the ED50 is reported as greater than 5 mg/kg.
`CSc1ccc(C2CN3CCCC3c3c(C#N)cccc32)cc1.Cl` (centres undefined) showed an ED50 greater than 5 mg/kg.
`COc1cc(OC)c2c(c1)C1CCCN1CC2c1ccc(SC)cc1.Cl` (centres undefined) gave an ED50 of roughly 5 mg/kg.
`Clc1ccc(C2CN3CCCC3c3ccccc32)c(Cl)c1` (centres undefined) showed an ED50 of roughly 5 mg/kg.
`CN(C)CCCC1(c2ccc(F)cc2)OCc2cc(C#N)ccc21` (centres undefined) [CITALOPRAM] showed an ED50 of 0.29 mg/kg.
`CNCCC(Oc1ccc(C(F)(F)F)cc1)c1ccccc1` (centres undefined) [FLUOXETINE] showed an ED50 of 0.43 mg/kg.
`CN(C)CCCN1c2ccccc2CCc2ccccc21` [IMIPRAMINE] showed an ED50 greater than 50 mg/kg.
With `Fc1ccc([C@@H]2CCNC[C@H]2COc2ccc3c(c2)OCO3)cc1` [PAROXETINE] the ED50 was 0.062 mg/kg.

What follows are molecules tested against norepinephrine transporter (Rattus norvegicus) (assay: Tested in vitro for norepinephrine (NE) neuronal uptake inhibition). Settings: not given.
`NC(=O)c1ccc(C2CN3CCCC3c3ccccc32)cc1` (centres undefined) gave a Ki of 90.2 nM.
With `CSc1ccc(C2CN3CCCC3c3c(C#N)cccc32)cc1.Cl` (centres undefined) the Ki was 390 nM.
With `C[S+]([O-])c1ccc(C2CN3CCCC3c3ccccc32)cc1` (stereo in doubt; 11b) the Ki was 723 nM.

System: norepinephrine transporter (Rattus norvegicus)
Test: as above
Settings: not given
Remark: another data set of the same source
`COc1cc(OC)c2c(c1)C1CCCN1CC2c1ccc(SC)cc1.Cl` (centres undefined) was tested, and the Inhibition was 55%.
Molecule `C[S+]([O-])c1ccc(C2CN3CCCC3c3ccccc32)cc1` (stereo in doubt; 11a) has an Inhibition of 4%.

Each molecule was assayed against serotonin transporter (Rattus norvegicus) (assay: Tested in vitro for serotonin(5-HT) neuronal uptake inhibition). Settings: not given.
`CSc1ccc(C2CN3CCCC3c3c(C#N)cccc32)cc1.Cl` (centres undefined) gave a Ki of 14.7 nM.
`C[S+]([O-])c1ccc(C2CN3CCCC3c3ccccc32)cc1` (stereo in doubt; 11b) was tested, and the Ki was 597 nM.

System: serotonin transporter (Rattus norvegicus)
Test: as above
Settings: not given
Remark: another data set of the same source
`COc1cc(OC)c2c(c1)C1CCCN1CC2c1ccc(SC)cc1.Cl` (centres undefined) gave an Inhibition of 68%.
With `C[S+]([O-])c1ccc(C2CN3CCCC3c3ccccc32)cc1` (stereo in doubt; 11a) the Inhibition was 12%.

The molecules below were run on Rattus norvegicus (assay: Tested in vivo for serotonin syndrome antagonizing activity in rat on oral administration). Settings: not given.
Format: functional
Work on `NC(=O)c1ccc(C2CN3CCCC3c3ccccc32)cc1` (centres undefined) yielded an ED50 of 4.5 mg/kg.

Each molecule was assayed on Mus musculus (assay: In vivo effect on Tetrabenazine motor activity in mice following i.p. administration.). Settings: ip.
Format: functional
`C[S+]([O-])c1ccc(C2CN3CCCC3c3ccccc32)cc1` (stereo in doubt; 11b) gave an ED50 greater than 3 mg/kg.
`CN(C)CCCN1c2ccccc2CCc2ccccc21` [IMIPRAMINE] showed an ED50 of 0.58 mg/kg.
